The source made the active and inactive calls.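 The calls were made as follows, unless noted: active = duplicate-averaged activation above buffer control mean plus 5 SD of those controls; inactive = the rest.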
Assays:
[1] = thallium flux activation in parental CHO cells, counter-screen for KCNQ1 potentiator project (AID 493006); settings: parental CHO-K1 cells, FluxOR thallium flux, at 10 µM; hits give high values
Method in brief: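 Assay system: Untransfected host CHO-K1 cells with FluxOR thallium dye | Probe or stimulus: Potassium/thallium depolarization pulse | Schedule: Overnight 37 °C plating, 90 min RT dye, 20 min compound | Detection: Kinetic thallium-flux fluorescence | Read-out: Max-minus-min fluorescence over baseline, percent of buffer-to-R-L3 span | Benchmarks: Low control buffer, high control R-L3 activator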

[2] = molecular target: Potassium voltage-gated channel subfamily KQT member 1 (Homo sapiens) (UniProt P51787); assay: KCNQ1 potassium channel potentiators, confirmation, FluxOR thallium flux, CHO cells, duplicates (AID 493007;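 active = potentiation averaged over duplicate wells exceeding buffer-only control mean by more than 3 SD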;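 as to outcome: cells depolarized by a potassium plus thallium sulfate stimulus after compound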); settings: KCNQ1 cell line, FluxOR thallium flux fluorescence, at 10 µM; hits give high values, % of reference activator effect, buffer zero
Method in brief: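 Material: KCNQ1-expressing CHO cell line; Incubation: FluxOR dye loading 90 min, compound exposure 20 min, room temperature; Detection: FluxOR Tl+ flux fluorescence, 10 s baseline plus 110 s recording; Read-out: percent activation between buffer and R-L3 responses; Control set: buffer-only wells as 0% and R-L3 activator as 100%; Replication: duplicate wells per compound.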

[3] = molecular target: Potassium voltage-gated channel subfamily KQT member 2 (Rattus norvegicus) (UniProt O88943); assay: rat KCNQ2 channel potentiation, selectivity assay for KCNQ1 potentiator project, KCNQ2-CHO-K1 cells (AID 493009;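 active = mean duplicate potentiation above the buffer control mean plus 5 SD of buffer wells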;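 also: assay conditions were tuned for KCNQ1 rather than KCNQ2 modulators; signal is max minus min fluorescence divided by baseline after thallium stimulus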); settings: FluxOR thallium flux fluorescence, at 10 µM; hits give high values, scaled: buffer 0, activator control 100
[4] = molecular target: Potassium voltage-gated channel subfamily KQT member 1 (Homo sapiens) (UniProt P51787); assay: KCNQ1 channel current potentiators, confirmation, orthogonal assay for KCNQ1 potentiator project, IonWorks patch clamp, KCNQ1-CHO cells (AID 493184;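 active = current rise at least 3 SD above the untreated control mean in each of two repeat wells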); settings: automated patch clamp current, at 10 µM; hits give high values
Method in brief: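 assay system = KCNQ1-expressing CHO cells | medium = external bath solution at pH 7.4 | probe or stimulus = 2,000 ms depolarization, -90 to +40 mV | compound dosing = 10 µM final, single point | measured by = automated voltage clamp, amphotericin B perforated patch | measure = percent current increase versus pre-compound level | replication = duplicates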

Chain of Potassium voltage-gated channel subfamily KQT member 2 (Rattus norvegicus) (O88943 whole entry, looked up): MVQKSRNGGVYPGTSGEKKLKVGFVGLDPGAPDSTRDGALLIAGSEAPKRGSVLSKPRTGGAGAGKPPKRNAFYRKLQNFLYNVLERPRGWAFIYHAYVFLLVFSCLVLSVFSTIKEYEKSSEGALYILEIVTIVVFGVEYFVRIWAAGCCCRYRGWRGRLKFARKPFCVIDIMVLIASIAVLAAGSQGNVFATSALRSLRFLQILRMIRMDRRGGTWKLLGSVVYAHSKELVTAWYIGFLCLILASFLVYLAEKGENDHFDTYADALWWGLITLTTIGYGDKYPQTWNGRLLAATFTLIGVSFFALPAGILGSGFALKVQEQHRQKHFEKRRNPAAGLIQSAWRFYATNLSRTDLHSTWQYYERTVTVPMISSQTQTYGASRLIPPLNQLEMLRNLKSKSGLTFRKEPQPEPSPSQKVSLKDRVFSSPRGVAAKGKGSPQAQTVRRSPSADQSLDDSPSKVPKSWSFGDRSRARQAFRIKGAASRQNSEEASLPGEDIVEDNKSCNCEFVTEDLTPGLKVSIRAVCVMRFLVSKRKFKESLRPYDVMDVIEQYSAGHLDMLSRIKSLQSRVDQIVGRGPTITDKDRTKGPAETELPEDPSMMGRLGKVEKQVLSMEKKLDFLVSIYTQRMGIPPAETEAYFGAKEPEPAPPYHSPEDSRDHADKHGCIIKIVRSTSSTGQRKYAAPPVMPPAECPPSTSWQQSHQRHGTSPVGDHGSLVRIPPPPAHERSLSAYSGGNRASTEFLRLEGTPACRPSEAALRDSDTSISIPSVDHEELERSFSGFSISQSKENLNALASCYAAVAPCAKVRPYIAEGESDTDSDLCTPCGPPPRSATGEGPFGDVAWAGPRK
Chain of Potassium voltage-gated channel subfamily KQT member 1 (Homo sapiens) (P51787 whole entry, looked up): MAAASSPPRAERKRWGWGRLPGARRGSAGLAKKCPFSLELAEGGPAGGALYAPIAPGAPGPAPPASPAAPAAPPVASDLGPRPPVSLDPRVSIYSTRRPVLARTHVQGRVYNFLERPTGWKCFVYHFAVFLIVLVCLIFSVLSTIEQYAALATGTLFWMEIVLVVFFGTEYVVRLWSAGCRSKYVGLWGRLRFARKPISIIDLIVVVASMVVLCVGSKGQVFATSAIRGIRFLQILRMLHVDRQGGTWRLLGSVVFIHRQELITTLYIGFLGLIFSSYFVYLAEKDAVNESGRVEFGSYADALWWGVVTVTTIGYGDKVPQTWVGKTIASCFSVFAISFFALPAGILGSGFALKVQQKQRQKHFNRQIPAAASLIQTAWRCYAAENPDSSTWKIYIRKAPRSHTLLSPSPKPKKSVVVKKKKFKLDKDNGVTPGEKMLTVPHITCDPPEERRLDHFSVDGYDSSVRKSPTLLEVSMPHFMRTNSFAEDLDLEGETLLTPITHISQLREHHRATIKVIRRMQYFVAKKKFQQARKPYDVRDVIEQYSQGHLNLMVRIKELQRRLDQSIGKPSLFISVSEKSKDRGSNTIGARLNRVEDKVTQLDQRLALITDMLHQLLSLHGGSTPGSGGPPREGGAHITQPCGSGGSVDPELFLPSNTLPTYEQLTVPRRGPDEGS

| SMILES | activation [1] | potentiation [2] | potentiation [3] | outcome [4] | outcome [1] | outcome [2] | outcome [3] |
| --- | --- | --- | --- | --- | --- | --- | --- |
| COc1cc(S(=O)(=O)Nc2cccnc2)ccc1Cl | 200% (active) | 64% (active) | 212% (active) | inactive | – | – | – |
| Cc1ccc(Nc2c([N+](=O)[O-])ccc3nonc23)c(C)c1 | – | – | – | inactive | inactive | inactive | inactive |
| C=CCn1c(=S)[nH]c2sc3c(c2c1=O)CCC3 | 364% (active) | 124% (active) | 301% (active) | inactive | – | – | – |
| CCN(CC)CC(=O)Nc1ccc2c(c1)Nc1ccccc1CC2 | 234% (active) | 98% (active) | 217% (active) | inactive | – | – | – |
| CCc1ccc(/C=C/C(=O)c2cc(Br)ccc(=O)c2O)cc1 | 203% (active) | 140% (active) | 296% (active) | inactive | – | – | – |
| S=c1[nH]c2ccc(Cl)cc2s1 | 614% (active) | 228% (active) | 526% (active) | inactive | – | – | – |
| CCc1nnc(NC(=O)c2ccc(S(=O)(=O)N(CC)Cc3ccccc3)cc2)o1 | 254% (active) | 107% (active) | 270% (active) | inactive | – | – | – |
| CCCc1cc2c(=O)c(-c3ccccn3)c(C)oc2cc1O | – | – | – | inactive | inactive | inactive | inactive |
| CCN(C(=O)COC(=O)c1ccccc1Nc1cccc(C)c1C)C1CCS(=O)(=O)C1 (stereo not drawn) | – | – | – | inactive | inactive | inactive | inactive |
| CCCCNC(=O)/C(C#N)=C/c1ccc2c(c1)OCCO2 | – | 18.5% (active) | – | inactive | inactive | – | inactive |
| CCOC(=O)NC(=S)Nc1ccc(C(C)(C)C)cc1Br | 213% (active) | 123% (active) | 249% (active) | inactive | – | – | – |
| Cc1ccc(C)c(/C=C/C(=O)c2ccccc(=O)c2O)c1 | 194% (active) | 118% (active) | 333% (active) | inactive | – | – | – |
| Cc1nc(-c2nc(-c3c(C(=O)NNC(=O)c4ccc(Cl)cc4)noc3C)cs2)cs1 | 140% (active) | 54.5% (active) | 184% (active) | inactive | – | – | – |
| O=C1CCC/C(=N\NC(=O)c2ccc(COc3cccc4cccnc34)cc2)C1 | – | – | – | inactive | inactive | inactive | inactive |
| CCCc1nc(SCC(=O)Nc2cc(Cl)ccc2OC)c2c(=O)n(C)c(=O)n(C)c2n1 | – | – | – | inactive | inactive | inactive | inactive |
| CCC(C)c1ccccc1NC(=S)NC(=O)c1ccco1 (stereo not drawn) | 400% (active) | 114% (active) | 431% (active) | inactive | – | – | – |

| SMILES | activation [1] | potentiation [2] | potentiation [3] | outcome [4] | outcome [1] | outcome [2] | outcome [3] |
| --- | --- | --- | --- | --- | --- | --- | --- |
| COc1cccc(C(=O)NNC(=O)C(=O)Nc2ccc(C)cc2)c1 | 206% (active) | 92% (active) | 308% (active) | inactive | – | – | – |
| Cc1ccc(C)c(NC(=S)NNC(=O)c2cc3c(s2)CCC(C)C3)c1 (stereo not drawn) | 192% (active) | 48.5% (active) | 237% (active) | inactive | – | – | – |
| COc1ccc(Cl)cc1NC(=O)/C=C\C(=O)O | – | – | – | inactive | inactive | inactive | inactive |
| COc1ccc(C(=O)CC(=O)C(=O)Nc2ccccc2C(F)(F)F)cc1 | – | 38.5% (active) | 147% (active) | inactive | inactive | – | – |
| CC1CCN(c2ccccc2NC(=S)NC(=O)c2cccs2)CC1 | 139% (active) | 54% (active) | – | inactive | – | – | inactive |
| Cc1csc(N/N=C/c2ccc([N+](=O)[O-])cc2)n1 | – | 46% (active) | 158% (active) | inactive | inactive | – | – |
| O=c1cc(-c2c(F)c(F)c(F)c(F)c2F)oc2ccccc12 | – | – | – | inactive | inactive | inactive | inactive |
| CC(C)c1nc2n[nH]c(N)c2c2c1CSC(C)(C)C2 | – | 31.5% (active) | – | inactive | inactive | – | inactive |
| CCCOC(=S)NC(=O)c1sc2ccccc2c1Cl | 294% (active) | 106% (active) | 274% (active) | inactive | – | – | – |
| Cc1cc(C)c2ccc(C)[n+]([O-])c2c1O | – | – | – | inactive | inactive | inactive | inactive |
| O=C(/C=C/c1ccco1)NC(=S)Nc1ccccc1O | – | – | – | inactive | inactive | inactive | inactive |
| O=C(NN1C(=O)C2C(c3ccccc3)C=CC(c3ccccc3)C2C1=O)c1ccncc1 (stereo not drawn) | 176% (active) | 18% (active) | 152% (active) | inactive | – | – | – |
| CCCn1c(N)c(C(=O)CSc2nc(C)nc3sc(C)c(C)c23)c(=O)[nH]c1=O | 166% (active) | 23% (active) | 194% (active) | inactive | – | – | – |
| CCn1ncc(Cl)c1C(=O)NC(=S)Nc1ccccc1Br | 272% (active) | 200% (active) | 340% (active) | inactive | – | – | – |
| CC(C)Cn1c(=O)c(C(=O)N/N=C/c2cccc(F)c2)c(O)c2ccccc21 | – | – | – | inactive | inactive | inactive | inactive |
| Cn1ccnc1C(OC(=O)c1ccc(Cl)cc1)C(F)(F)F (stereo not drawn) | – | – | – | inactive | inactive | inactive | inactive |

Source: PubChem BioAssay
